Data from ChEMBL document CHEMBL1126865, “Structure-activity relationship within a series of pyrazolidinone antibacterial agents. 2. Effect of side-chain modification on in vitro activity and pharmacokinetic parameters” (J Med Chem, 1993).
≈ marks a conversion by molar mass, not a printed value.

Assays:
[1] = tested on: Pseudomonas aeruginosa; test: In vitro antibacterial activity against Pseudomonas PS72; format: functional
[2] = tested on: Streptococcus pyogenes; test: Minimum inhibitory concentration against Streptococcus pyogenes (C203) after po administration in mice; format: functional
[3] = tested on: Klebsiella pneumoniae; test: In vitro antibacterial activity against Klebsiella X26; format: functional
[4] = tested on: Streptococcus pneumoniae; test: In vitro antibacterial activity against Streptococcus pneumoniae PARK; format: functional
[5] = Half-life period in male rats after iv administration of 20 mg/kg; format: ADME, organism-based; design: dose 20 mg/kg, route intravenous; conditions: rat, in vivo
How it was run: (§1)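 Male Sprague-Dawley rats were given 20 mg/kg IV in 0.9% saline through an indwelling jugular cannula, which was also used for serial blood sampling. Plasma and cumulative urine (citrate pH 6.5, metabolism cages) were collected over 6 h and stored at -70 °C. Levels were measured by agar well diffusion bioassay against standard curves in plasma or citrate. Half-life = 0.693/β; recovery as % of dose.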

[6] = Plasma binding in male rats […] expressed as percentage of plasma binding; format: ADME, organism-based; conditions: rat, iv, read-out: Plasma binding (converted)
How it was run: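 Binding was measured in vitro in pooled Sprague-Dawley rat plasma at a drug concentration of 20 μg/mL by ultrafiltration and reported as % bound.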

[7] = Urinary recovery expressed as percentage dose in male rats after iv administration of 20 mg/kg; format: ADME, organism-based; design: dose 20 mg/kg, route intravenous; conditions: rat, urine; how it was run: as §1
[8] = Urinary recovery expressed as percentage dose in male CD-1 mice after po administration of 20 mg/kg; format: ADME, organism-based; design: dose 20 mg/kg, route oral; conditions: CD-1, mouse, urine
How it was run: (§2)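 Male CD-1 mice received 20 mg/kg in 0.9% saline, orally or subcutaneously. Cumulative urine over 0–4 h was collected from metabolism cages into 0.1 M sodium citrate, pH 6.5, and stored at -70 °C. Drug levels were measured by agar well diffusion bioassay (E. coli ATCC4157 or Proteus providentia XC24) against spiked standard curves. Half-life = 0.693/β (terminal slope); urinary recovery as % of dose.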

[9] = tested on: Staphylococcus aureus; test: In vitro antibacterial activity against Staphylococcus aureus X1.1; format: functional
[10] = Maximum concentration in male CD-1 mice after sc administration of 20 mg/kg; format: ADME, organism-based; design: dose 20 mg/kg, route subcutaneous; conditions: CD-1, mouse, in vivo; how it was run: as §2
[11] = tested on: Escherichia coli; test: Effective dose against Escherichia coli EC14 after po administration in mice; format: functional
[12] = tested on: Escherichia coli; test: Minimum inhibitory concentration against Escherichia coli EC14 after sc administration in mice; format: functional
[13] = Maximum concentration in male rats after iv administration of 20 mg/kg; format: ADME, organism-based; design: dose 20 mg/kg, route intravenous; conditions: rat, in vivo; how it was run: as §1
[14] = Half-life period in male CD-1 mice after sc administration of 20 mg/kg; format: ADME, organism-based; design: dose 20 mg/kg, route subcutaneous; conditions: CD-1, mouse, in vivo; how it was run: as §2
[15] = tested on: Streptococcus pyogenes; test: Effective dose against Streptococcus pyogenes (C203) after sc administration in mice; format: functional
[16] = tested on: Staphylococcus epidermidis; test: In vitro antibacterial activity against Staphylococcus epidermidis 222; format: functional
[17] = tested on: Klebsiella aerogenes; test: In vitro antibacterial activity against Enterobacter aerogenes C32; format: functional
[18] = tested on: Escherichia coli; test: Minimum inhibitory concentration against Escherichia coli EC14 after po administration in mice; format: functional
[19] = tested on: Escherichia coli; test: Effective dose against Escherichia coli EC14 after sc administration in mice; format: functional
[20] = tested on: Haemophilus influenzae; test: In vitro antibacterial activity against Haemophilus influenza C.L; format: functional
[21] = tested on: Streptococcus pyogenes; test: Minimum inhibitory concentration against Streptococcus pyogenes (C203) after sc administration in mice; format: functional
[22] = Plasma half-life in rats after intravenous administration; format: ADME, organism-based; conditions: rat; how it was run: as §1
[23] = tested on: Escherichia coli; test: In vitro antibacterial activity against Escherichia coli EC14; format: functional
[24] = tested on: Streptococcus pyogenes; test: Effective dose against Streptococcus pyogenes (C203) after po administration in mice; format: functional

**Q.** Which MIC [1] does the source give for `CO/N=C(\C(=O)N[C@H]1CN2CC(C#N)=C(C(=O)O)N2C1=O)c1csc(N)n1` here?
**A.** The MIC was over 128 µg/mL.

**Q.** And the MIC [2]?
**A.** The MIC was 0.25 µg/mL (≈ 0.639 µM).

**Q.** What about the MIC [3] of the same molecule?
**A.** The MIC was 0.25 µg/mL (≈ 0.639 µM).

**Q.** What about the MIC [4] of the same molecule?
**A.** The MIC was 0.25 µg/mL (≈ 0.639 µM).

**Q.** What about the half-life [5] of the same molecule?
**A.** The half-life was 17.9 min.

**Q.** What about the fraction unbound [6] of the same molecule?
**A.** The fraction unbound was 0.585.

**Q.** What about the dose excreted [7] of the same molecule?
**A.** The dose excreted was 87.8%.

**Q.** And the dose excreted [8]?
**A.** Its dose excreted is under 2%.

**Q.** What about the MIC [9] of the same molecule?
**A.** The MIC was 64 µg/mL (≈ 164 µM).

**Q.** What about the Cmax [10] of the same molecule?
**A.** The Cmax was 71 µg/mL.

**Q.** And the ED50 [11]?
**A.** The ED50 was 7.87 mg/kg.

**Q.** And the MIC [12]?
**A.** The MIC was 0.25 µg/mL (≈ 0.639 µM).

**Q.** And the Cmax [13]?
**A.** Its Cmax is 120 µg/mL.

**Q.** And the half-life [14]?
**A.** Its half-life is 12.2 min.

**Q.** And the ED50 [15]?
**A.** The ED50 was 0.625 mg/kg.

**Q.** What about the MIC [16] of the same molecule?
**A.** Its MIC is 64 µg/mL (≈ 164 µM).

**Q.** And the MIC [17]?
**A.** The MIC was 1 µg/mL (≈ 2.56 µM).

**Q.** And the MIC [18]?
**A.** The MIC was 0.25 µg/mL (≈ 0.639 µM).

**Q.** What about the ED50 [19] of the same molecule?
**A.** Its ED50 is 0.67 mg/kg.

**Q.** What about the MIC [20] of the same molecule?
**A.** Its MIC is 0.5 µg/mL (≈ 1.28 µM).

**Q.** What about the MIC [21] of the same molecule?
**A.** The MIC was 0.25 µg/mL (≈ 0.639 µM).

**Q.** And the half-life [22]?
**A.** Its half-life is 18 min.

**Q.** What about the MIC [23] of the same molecule?
**A.** The MIC was 0.25 µg/mL (≈ 0.639 µM).

**Q.** And the ED50 [24]?
**A.** Its ED50 is 6.68 mg/kg.
